Laboratory results from ChEMBL document CHEMBL3407498, “Design, synthesis and 3D-QSAR studies of novel 1,4-dihydropyridines as TGFβ/Smad inhibitors” (Eur J Med Chem, 2015).
pIC50: −log10 of the molar value.

Columns and labels:
[1] = Inhibition of TGFbeta/Smad in TGFbeta-2/activin A-stimulated HEK293 cells preincubated for 2 hrs before stimulation measured after 20 to 22 hrs by firefly/renilla luciferase reporter assay; format: cell-based; conditions: Homo sapiens
Summary of the method: (§1)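 HEK293T cells co-transfected with SBE-4 firefly luciferase and TK-driven renilla luciferase plasmids, replated after 12-14 h, rested 2 h, then given compound, DMSO and TGFβ-2 or Activin A (10 ng/mL). Firefly and renilla signals read after 20-22 h by dual luciferase kit. Triplicate wells; data normalized to DMSO (0% inhibition), mean ± SD of 2-4 independent experiments.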

HEK293 = test: Inhibition of TGFbeta/Smad in TGFbeta-2/activin A-stimulated HEK293 cells preincubated at 2.5 uM for 2 hrs before stimulation measured after 20 to 22 hrs by firefly/renilla luciferase reporter assay; format: cell-based; conditions: Homo sapiens; summary of the method: as §1

Row | Compound | pIC50 [1] | inhibition (HEK293) [%]
1 | CCOC(=O)C1=C(C)NC2=C(C(=O)CC(C)(C)C2)C1c1ccc(-c2ccc(S(C)(=O)=O)cc2)cc1 (stereo not drawn) | 5.56 | 44
2 | CCN(CC)CCN1C2=C(C(=O)CC(C)(C)C2)C(c2ccccc2)C2=C1CC(C)(C)CC2=O |  | 12
3 | CCOC(=O)C1=C(C)NC2=C(C(=O)CC(C)(C)C2)C1c1ccc(-c2ccccc2)cc1 (stereo not drawn) | 6.07 | 83
4 | CC1(C)CC(=O)C2=C(C1)NC1=C(C(=O)CC(C)(C)C1)C2c1ccccc1 |  | 21
5 | CCOC(=O)C1=C(C)NC2=C(C(=O)CC(C)(C)C2)C1c1ccc(C(C)(C)C)cc1 (stereo not drawn) |  | 90
6 | CCNCC1=C(C(=O)OCC)C(c2ccc(-c3ccccc3)cc2)C2=C(CC(C)(C)CC2=O)N1 (stereo not drawn) | 5.46 | 64
7 | CCOC(=O)C1=C(C)NC2=C(C(=O)CC(C)(C)C2)C1c1ccc(-c2ccc(OC(F)(F)F)cc2)cc1 (stereo not drawn) | 6.32 | 95
8 | CC1=C(C(=O)OC(C)(C)C)C(c2ccc(-c3ccccc3)cc2)C2=C(CC(C)(C)CC2=O)N1 (stereo not drawn) | 6.17 | 84
9 | CCN1CC2=C(C1=O)C(c1ccc(-c3ccccc3)cc1)C1=C(CC(C)(C)CC1=O)N2 (stereo not drawn) | 5.30 | 25
10 | CCOC(=O)C1=C(C)NC2=C(C(=O)CC(C)(C)C2)C1c1ccc(-c2ccc(C#N)cc2)cc1 (stereo not drawn) | 5.75 | 52
11 | CC1(C)CC(=O)C2=C(C1)NC1=C(C(=O)c3ccccc31)C2c1ccc(-c2ccccc2)cc1 (stereo not drawn) | 5.90 | 70
12 | COC(=O)C1=C(C(=O)O)NC2=C(C(=O)CC(C)(C)C2)C1c1ccc(-c2ccccc2)cc1 (stereo not drawn) |  | 4
13 | CCOC(=O)C1=C(C)NC2=C(C(=O)CC(C)(C)C2)C1c1ccc(-c2ccc(OC)cc2)cc1 (stereo not drawn) | 6.38 | 93
14 | CCOC(=O)C1=C(C)NC2=C(C(=O)CC(C)(C)C2)C1c1ccc(-c2ccc(C(F)(F)F)cc2)cc1 (stereo not drawn) | 6.01 | 88
15 | CCOC(=O)C1=C(C)NC2=C(C(=O)CC(C)(C)C2)C1c1ccc(O)c(OC)c1 (stereo not drawn) |  | 8
16 | CCOC(=O)C1=C(C)NC2=C(C(=O)CC(C)(C)C2)C1c1ccc(-c2ccc(Cl)cc2)cc1 (stereo not drawn) | 6.12 | 91
17 | CC1(C)CC(=O)C2=C(C1)NC1=C(C(=O)N(Cc3ccccc3)C1)C2c1ccc(-c2ccccc2)cc1 (stereo not drawn) | 6.06 | 82
18 | COC(=O)C1=C(C(=O)OC)C(c2ccc(-c3ccccc3)cc2)C2=C(CC(C)(C)CC2=O)N1 (stereo not drawn) | 5.70 | 46
19 | CCOC(=O)C1=C(C(=O)O)NC2=C(C(=O)CC(C)(C)C2)C1c1ccc(-c2ccccc2)cc1 (stereo not drawn) |  | 0
20 | CCOC(=O)C1=C(N)NC2=C(C(=O)CC(C)(C)C2)C1c1ccc(C(C)(C)C)cc1 (stereo not drawn) | 6.29 | 89
21 | CC1=C(C(=O)OC(C)C)C(c2ccc(-c3ccccc3)cc2)C2=C(CC(C)(C)CC2=O)N1 (stereo not drawn) | 6.18 | 85
22 | CCOC(=O)C1=C(C(=O)OCC)C(c2ccc(-c3ccccc3)cc2)C2=C(CC(C)(C)CC2=O)N1 (stereo not drawn) | 5.74 | 56
23 | CCOC(=O)C1=C(C)NC2=C(C(=O)NCC2)C1c1ccc(-c2ccccc2)cc1 (stereo not drawn) |  | 21
24 | CCOC(=O)C1=C(C)NC2=C(C(=O)CC(C)(C)C2)C1c1ccc(-c2ccncc2)cc1 (stereo not drawn) | 5.21 | 27
25 | CCOC(=O)C1=C(C)NC2=C(C(=O)CC(C)(C)C2)C1c1cc(OC)c(OC)c(OC)c1 (stereo not drawn) |  | 5
26 | C#Cc1ccc(C2C(C(=O)OCC)=C(C)NC3=C2C(=O)CC(C)(C)C3)cc1 (stereo not drawn) | 5.77 | 59
27 | CCOC(=O)C1=C(C)NC2=C(C(=O)CC(C)(C)C2)C1c1ccc(-c2ccc(C)cc2)cc1 (stereo not drawn) | 6.46 | 94

Row | Compound | pIC50 [1] | inhibition (HEK293) [%]
28 | CCCCCCCCCCCCOC(=O)C1=C(C)NC2=C(C(=O)CC(C)(C)C2)C1c1ccc(-c2ccccc2)cc1 (stereo not drawn) |  | 0
29 | COC(=O)C1=C(C)NC2=C(C(=O)CC(C)C2)C1c1ccc(-c2ccccc2)cc1 (stereo not drawn) |  | 21
30 | CC1=C(C#N)C(c2ccc(-c3ccccc3)cc2)C2=C(CC(C)(C)CC2=O)N1 (stereo not drawn) | 5.53 | 44
31 | CCNC(=O)C1=C(C)NC2=C(C(=O)CC(C)(C)C2)C1c1ccc(-c2ccccc2)cc1 (stereo not drawn) |  | 31
32 | CCCNCC1=C(C(=O)OCC)C(c2ccc(-c3ccccc3)cc2)C2=C(CC(C)(C)CC2=O)N1 (stereo not drawn) | 5.80 | 57
33 | CC1(C)CC(=O)C2=C(C1)NC1=C(C(=O)NC1)C2c1ccc(-c2ccccc2)cc1 (stereo not drawn) |  | 28
34 | CCOC(=O)C1=C(N)NC2=C(C(=O)CC(C)(C)C2)C1c1ccc(-c2ccccc2)cc1 (stereo not drawn) | 5.88 | 61
35 | CCCC(=O)C1=C(C)NC2=C(C(=O)CC(C)(C)C2)C1c1ccc(-c2ccccc2)cc1 (stereo not drawn) | 6.30 | 84
36 | CC1(C)CC(=O)C2=C(C1)NC1=C(C(=O)c3ccccc31)C2c1ccccc1 (stereo not drawn) |  | 11
37 | CCOC(=O)C1=C(C)NC2=C(C(=O)CC(C)(C)C2)C1c1ccc(-c2ccc(Br)cc2)cc1 (stereo not drawn) | 6.34 | 94
38 | CCOC(=O)C1=C(COC)NC2=C(C(=O)CC(C)(C)C2)C1c1ccc(-c2ccccc2)cc1 (stereo not drawn) | 5.72 | 78
39 | CC1=C(C(=O)OCC(C)C)C(c2ccc(-c3ccccc3)cc2)C2=C(CC(C)(C)CC2=O)N1 (stereo not drawn) | 6.38 | 
40 | C=CCOC(=O)C1=C(C)NC2=C(C(=O)CC(C)(C)C2)C1c1ccc(-c2ccccc2)cc1 (stereo not drawn) | 6.21 | 91
41 | CCC(=O)C1=C(CC)NC2=C(C(=O)CC(C)(C)C2)C1c1ccc(-c2ccccc2)cc1 (stereo not drawn) | 5.79 | 62
42 | CCOC(=O)C1=C(C)NC2=C(C(=O)CC(C)(C)C2)C1c1ccccc1OC(F)(F)F (stereo not drawn) |  | 9
43 | CCOC(=O)C1=C(C)NC2=C(C(=O)CC(C)(C)C2)C1c1ccc(-c2ccc(N(C)C)cc2)cc1 (stereo not drawn) | 6.48 | 95
44 | CCCCC(=O)C1=C(C)NC2=C(C(=O)CC(C)(C)C2)C1c1ccc(-c2ccccc2)cc1 (stereo not drawn) | 6.25 | 80
45 | CCOCCOC(=O)C1=C(C)NC(C)=C(C(=O)OCCOCC)C1c1ccccc1OC(F)(F)F |  | 4
46 | CCOC(=O)C1=C(C)NC2=C(C(=O)CC(C)(C)C2)C1c1ccc(-c2ccc(O)cc2)cc1 (stereo not drawn) | 6.14 | 74
47 | CCCOC(=O)C1=C(C)NC2=C(C(=O)CC(C)(C)C2)C1c1ccc(-c2ccccc2)cc1 (stereo not drawn) | 6.31 | 93
48 | CC1=C(C(=O)OC2CCCC2)C(c2ccc(-c3ccccc3)cc2)C2=C(CC(C)(C)CC2=O)N1 (stereo not drawn) | 5.95 | 77
49 | CCOC(=O)C1=C(C)NC2=C(C(=O)CC(C)(C)C2)C1c1ccccc1 (stereo not drawn) |  | 2
50 | CCOC(=O)C1=C(C)NC2=C(C(=O)CC(C)(C)C2)C1c1ccc(-c2ccc(F)cc2)cc1 (stereo not drawn) | 5.91 | 74
51 | CCCOCCOC(=O)C1=C(C)NC2=C(C(=O)CC(C)(C)C2)C1c1ccc(-c2ccccc2)cc1 (stereo not drawn) |  | 0
52 | CC1(C)CC(=O)C2=C(C1)NC1=C(C(=O)OC1)C2c1ccc(-c2ccccc2)cc1 (stereo not drawn) | 5.37 | 37
53 | CC1=C(C(=O)NCc2ccccc2)C(c2ccc(-c3ccccc3)cc2)C2=C(CC(C)(C)CC2=O)N1 (stereo not drawn) | 5.28 | 32
